Bioassay records (PubChem)
Only some compounds are listed: those with a hit (about 3% of all), similar ones and a draw of the others.
Hsp70 act: Hsp70 transcriptional activators, primary screen, cell-based, HeLa, Hsp70 promoter luciferase, luminescence, 10 µM. HeLa Hsp70 promoter luciferase reporter; scaled: vehicle 0, proteasome-inhibitor control 100%. activation, % at 10 µM. actives 0.04% (n = 200,000). AID 1203, 2008;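 active = activation above the mean across all tested compounds plus 3 SD, cutoff set per campaign, cut at about 5.5% in these data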;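 note: 100% = MG132 at 30 µM as the positive control and 0% = DMSO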
NPY Y1 blocker: NPY-Y1 receptor antagonists, primary screen, cell-based; HEK293-CNG Y1 cells, membrane potential fluorescence; NPY at EC95, then isoproterenol; inhibition, % at 3.6 µM; AID 1040, 2008; actives 1% (n = 200,000);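 active = inhibition above the campaign mean inhibition of all tested compounds plus 3 SD, cut at about 20% in these data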;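 note: 0% = DMSO wells given NPY plus isoproterenol and 100% = isoproterenol alone without NPY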
Target sequence (P25929 whole entry, looked up): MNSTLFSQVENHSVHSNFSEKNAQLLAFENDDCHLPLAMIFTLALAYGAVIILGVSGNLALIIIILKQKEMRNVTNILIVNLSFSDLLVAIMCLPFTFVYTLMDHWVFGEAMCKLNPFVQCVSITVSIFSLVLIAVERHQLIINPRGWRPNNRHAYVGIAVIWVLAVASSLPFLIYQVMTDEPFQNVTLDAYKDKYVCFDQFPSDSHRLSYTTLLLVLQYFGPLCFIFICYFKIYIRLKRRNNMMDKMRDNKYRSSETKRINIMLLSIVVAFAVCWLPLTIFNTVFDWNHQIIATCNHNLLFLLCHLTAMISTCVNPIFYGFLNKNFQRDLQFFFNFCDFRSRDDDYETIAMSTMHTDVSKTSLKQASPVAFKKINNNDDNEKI
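Test system – HEK293 Y1/CNG channel cell line · Also added – NPY agonist 25 nM, then isoproterenol 1 µM plus Ro 20-1724 25 µM · Compound dosing – one concentration, 3.6 µM, in 0.4% DMSO · Schedule – compound incubation 1 h at room temperature, readout 45 min post-stimulation · Technique – fluorescence, membrane potential probe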
NPY2 pot ag: NPY-Y2 potentiators or agonists, primary screen, cell-based. cells expressing NPY-Y2, potentiator/agonist read-out. activation, % at 3.6 µM. actives 0.45% (n = 220,000). AID 1359, 2008; in the data active = activation above about 27%;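 note: cells stimulated with NPY near EC25 plus isoproterenol at EC100; 0% = vehicle plus submaximal agonist and 100% = vehicle plus saturating agonist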
Wee1 stabilizer: Wee1 degradation inhibitors, primary screen, cell-based, HeLa, Wee1K328M-luciferase, luminescence. actives 1.2% (n = 220,000). Wee1-like protein kinase (Homo sapiens), P30291. AID 1321, 2008. reporter increase, % at 5 µM. HeLa Luc-Wee1K328M stability; 100% = proteasome inhibitor MG132 effect;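 active = activation above the mean of all tested compounds plus 3 SD, set per screening run, cut at about 8.8% in these data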;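 note: cells exposed to compound for 20 h before luminescence read; 0% = DMSO alone and 100% = MG132 at 30 µM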
NPY-Y1 PAM-ag: NPY-Y1 receptor potentiators or agonists, primary screen, cell-based; NPY-Y1 expressing cells, potentiator/agonist activation; actives 0.37% (n = 220,000); activation, % at 3.6 µM; in the data active = activation above about 33%, passing the limit was not always enough;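 note: cells stimulated with NPY at EC10 then isoproterenol at EC100; 0% = low agonist plus stimulus and 100% = saturating agonist plus stimulus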
NPY-Y2 antag: NPY-Y2 receptor antagonists, primary screen, cell-based; Neuropeptide Y receptor type 2 (Homo sapiens), P49146; NPY-Y2 expressing cells, antagonist mode; inhibition, % at 2.7 µM; actives 0.99% (n = 140,000); AID 793, 2007; in the data active = inhibition above about 17%;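 note: 0% = vehicle with agonist challenge and 100% = reference antagonist with challenge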
NPY1 antag ctr: NPY-Y1 receptor antagonists, selectivity check, counter-screen for NPY-Y2 antagonist project, cell-based; cell-based NPY-Y1 antagonism counterscreen; inhibition, % at 3.6 µM; shares compounds with NPY-Y2 antag; actives 19% (n = 710); in the data active = inhibition above about 20%;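 note: cells challenged with NPY then isoproterenol with cAMP sensed through a CNG channel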
NPY-Y2 ant conf: NPY-Y2 receptor antagonists, retest of hits, confirmation, HEK293-CNG cells, membrane potential fluorescence, triplicate; shares compounds with NPY-Y2 antag; HEK293 NPY-Y2 CNG channel; inhibition, % at 2.8 µM; actives 32% (n = 710);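 active = mean inhibition of triplicate wells above the hit cutoff set in the primary screen, cut at about 17% in these data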;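 note: 0% = DMSO with NPY challenge and 100% = BIIE0246 high control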
Numbers without * were called inactive.

`Cc1[nH]c(=O)[nH]c(=O)c1N1CCOCC1` gave NPY2 pot ag 6, Wee1 stabilizer -4 and NPY-Y1 PAM-ag 11.
CC1(C)CC(=O)C=C(NCc2ccc(Cl)c(Cl)c2)C1 was read as Hsp70 act 0, NPY Y1 blocker 13, NPY2 pot ag -4, Wee1 stabilizer 2, NPY-Y1 PAM-ag -15, NPY-Y2 antag 18*, NPY1 antag ctr 9 and NPY-Y2 ant conf 7.
For O=C(CSCc1c(Cl)cccc1Cl)Nc1ccccc1-c1ccccc1 the results were Hsp70 act 0, NPY Y1 blocker 11, NPY2 pot ag 3, Wee1 stabilizer 1, NPY-Y1 PAM-ag 10, NPY-Y2 antag 37*, NPY1 antag ctr 12 and NPY-Y2 ant conf 24*.
For Cc1cc(/C=C2\SC(=S)NC2=O)c(C)n1-c1ccc(O)cc1 the results were NPY2 pot ag -24, Wee1 stabilizer 1 and NPY-Y1 PAM-ag 6.
For CN(C1CCCCC1)S(=O)(=O)c1cccc(C(=O)OCC(=O)NC2CCCc3ccccc32)c1 (stereo not given) the results were Hsp70 act 0, NPY Y1 blocker 4, NPY2 pot ag -5, Wee1 stabilizer 2, NPY-Y1 PAM-ag 2 and NPY-Y2 antag 3.
For O=C(CN(CCO)c1ccccc1)Nc1ccc(Cl)c(S(=O)(=O)N2CCOCC2)c1 the results were Hsp70 act 0, NPY Y1 blocker 13, NPY2 pot ag 5, Wee1 stabilizer 0 and NPY-Y1 PAM-ag 1.
Cc1cc(C(F)(F)F)nc(SCC(=O)c2cccc([N+](=O)[O-])c2)n1 was read as Hsp70 act 0, NPY Y1 blocker 0, NPY2 pot ag 5, Wee1 stabilizer -4, NPY-Y1 PAM-ag -5, NPY-Y2 antag 19*, NPY1 antag ctr 3 and NPY-Y2 ant conf 5.
Cc1cccc(-c2noc(CN(C(=O)C(c3ccccc3)c3ccccc3)C(C)C)n2)c1 was read as Hsp70 act 0, NPY Y1 blocker 18, NPY2 pot ag -14, Wee1 stabilizer -2, NPY-Y1 PAM-ag 1, NPY-Y2 antag 17*, NPY1 antag ctr 8 and NPY-Y2 ant conf 4.
`O=C(NCC1COc2ccccc2O1)c1cn(Cc2ccc(F)cc2)nn1` (stereo not given) gave Hsp70 act 1, NPY Y1 blocker 0, NPY2 pot ag 7, Wee1 stabilizer -3, NPY-Y1 PAM-ag -14 and NPY-Y2 antag 1.
`FC(F)(F)c1nc(-c2cccs2)ncc1-c1nnnn1-c1ccc(Cl)cc1` gave Hsp70 act 0, NPY Y1 blocker 14, NPY2 pot ag 6, Wee1 stabilizer -4, NPY-Y1 PAM-ag -32, NPY-Y2 antag 25*, NPY1 antag ctr 26* and NPY-Y2 ant conf 17.
Screening Cc1ccc(S(=O)(=O)Cn2nnnc2CN2CCCC3(CCCCC3)C2)cc1 returned Hsp70 act 0, NPY Y1 blocker -3, NPY2 pot ag -12, Wee1 stabilizer 0, NPY-Y1 PAM-ag -7 and NPY-Y2 antag -2.
N=c1c(C(=O)NCc2ccco2)cc2c(=O)n3ccccc3nc2n1Cc1ccccc1 was read as Hsp70 act 0, NPY Y1 blocker 8, NPY2 pot ag 2, Wee1 stabilizer 1, NPY-Y1 PAM-ag 5, NPY-Y2 antag 24*, NPY1 antag ctr 13 and NPY-Y2 ant conf 12.
O=C(COc1ccc(S(=O)(=O)NC2CCCCC2)cc1)N1CCN(c2ccc(F)cc2)CC1 was read as Hsp70 act 0, NPY Y1 blocker -2, NPY2 pot ag -19, Wee1 stabilizer -1, NPY-Y1 PAM-ag 6 and NPY-Y2 antag 0.
